UPR CHOP act – apoptotic UPR (CHOP) activation; CHO-CHOP luciferase reporter, luminescence; percent of tunicamycin response over DMSO baseline; activation, % at 10 µM; hit rate 0.34% among 330,000; AID 449763;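 active means at 10 µM dose, activation of 40% or more, normalized to positive control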;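 further: 100% = tunicamycin at 10 µg/mL and 0% = DMSO alone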
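Material: CHO-CHOP cells, stable luciferase reporter of PERK-eIF2a-CHOP signalling; quantity: 500 reporter cells seeded per well; buffer or medium: F12 medium containing 10% fetal bovine serum; compound: one dose, 10 µM in 0.5% DMSO; incubation: 6 h compound treatment, 37 °C; measured by: Steady-Glo luciferase luminescence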
697 NFkB inh – inhibitors of the PMA/ionomycin-induced NF-kB reporter in 697 B cells. 697 B-cell NF-kB luciferase reporter, 16 h. hit rate 0.33% among 330,000. inhibition, % at 4 µM; in the data active means inhibition above about 35%
Jurkat NFkB inh – inhibitors of the PMA/ionomycin-induced NF-kB reporter in Jurkat cells | PMA/ionomycin-induced NF-kB luciferase reporter, luminescence | inhibition, % at 4 µM | hit rate 0.53% among 330,000 | AID 435003; in the data active means inhibition above about 50%
UPR XBP1 act – activators of adaptive arm of unfolded protein response (XBP1) | CHO-XBP1 luciferase reporter, IRE1-XBP1 UPR activation, luminescence; percent of tunicamycin response, DMSO as zero | activation, % at 20 µM | hit rate 0.33% among 330,000 | AID 463104;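 active means versus positive control, 20 µM dose yields 30% or more activation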;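 further: 100% = tunicamycin at 10 µg/mL and 0% = DMSO only wells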
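Material: CHO cell line with stable XBP1 luciferase reporter; buffer or medium: F12 medium containing 10% fetal bovine serum; compound: single point, 20 µM final compound, 1% DMSO; incubation: 6 h treatment, 37 °C; measured by: glow luminescence from Steady-Glo reagent; evaluation: activation, % of tunicamycin; control set: tunicamycin high, DMSO low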
CHOP inh – inhibitors of CHOP induction in ER stress response; CHO-K1 CHOP-promoter luciferase, tunicamycin-induced, 15-18 h; inhibition, % at 10 µM; hit rate 3.8% among 220,000; AID 2732;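 active means compounds that reduced the stress-induced luciferase reporter signal by more than about 70% of percent inhibition, limit read from the data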;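 further: 0% = tunicamycin plus vehicle and 100% = wells without tunicamycin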
Jurkat NFkB conf – lowers PMA/ionomycin-induced NF-kB signal in Jurkat cells; inhibition, % at 4 µM; hit rate 27% among 2,700; Jurkat NF-kB luciferase, 16 h; shares compounds with Jurkat NFkB inh;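 active means inhibition reaching about 45% at 4 µM in either replicate, limit read from the data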;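 further: plate controls were PMA/ionomycin stimulated DMSO wells for no effect and unstimulated DMSO wells for full effect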
697 NFkB conf – inhibitors of the PMA/ionomycin-induced NF-kB reporter in 697 B cells, retest; inhibition, % at 4 µM; hit rate 35% among 2,000; shares compounds with 697 NFkB inh; 697 B-cell NF-kB luciferase, 16 h; in the data active means inhibition mostly above about 28%, no sharp cut-off; inactive means mostly below about 22%
* marks the source's active call; other numbers are inactive results; x = no result shown. The entries come from a sample that favours hits as a whole.

SMILES | UPR CHOP act | 697 NFkB inh | Jurkat NFkB inh | UPR XBP1 act | CHOP inh | Jurkat NFkB conf | 697 NFkB conf
CSc1ccccc1C(=O)N1CCN(c2ncccn2)CC1 | 3 | 7 | 3 | -3 | 1 | x | x
Cc1cc(C(=O)COC(=O)c2ccccc2O)c(C)n1CC1CCCO1 (configuration not stated) | -9 | 52* | 74* | -9 | x | 86* | 43*
Nc1nc(Cl)nc2c1ncn2C1CC(O)C(CO)O1 (configuration not stated) | -1 | 65* | 51* | 3 | x | 50* | 68*
O=c1c2c3c(sc2nc2n1N=C(c1cccs1)CS2)CCCC3 | 4 | -313 | -195 | 1 | 6 | -63 | -120
NS(=O)(=O)c1ccc(N=Nc2ccc(O)c3ncccc23)cc1 | 21 | -388 | 14 | 3 | x | x | -255
CC1CCCN(c2ccc([N+](=O)[O-])cc2C(=O)c2ccccc2)C1 (configuration not stated) | 1 | 35* | 51* | 10 | 34 | 40 | 30*
Cc1ccc(-c2nc(Nc3ccccc3)n[nH]2)cc1 | 10 | -280 | -162 | -2 | 31 | -160 | -367
CCCCCCn1c2c(c(=N)c3c1CCC3)CCC2 | -2 | 104* | 65* | -2 | x | 69* | 34*
COc1ccc(C(N)=O)c(OCC(=O)Nc2cc(C)on2)c1 | -1 | 16 | -3 | 2 | x | x | x
Cc1ccc(C2(c3noc(CN(C)Cc4cccnc4)n3)CCCC2)cc1 | 1 | -11 | 12 | 2 | 4 | x | x
Cc1ccc(N/C=C/C(=O)c2ccccc2)cc1Br | -1 | -282 | -158 | -2 | x | -72 | -183
CCn1nnnc1-c1ccc(OC)c(S(=O)(=O)NCCc2ccccc2)c1 | 1 | 13 | 2 | 1 | -6 | x | x
O=C1C(Cl)=C(N2CCC(C(=O)O)CC2)C(=O)c2ccccc21 | 2 | 25 | 5 | -1 | 18 | x | x
CCCC(=O)NC(C)c1nc2ccccc2n1C(C)C (configuration not stated) | 1 | -12 | 6 | 1 | 10 | x | x
O=C(Nc1ccc2c(c1)OCO2)c1ccc(Cl)s1 | 5 | -88 | -155 | 3 | -12 | -87 | x
CCS(=O)(=O)c1ncc(Cl)c(C(=O)Nc2ccc(C)cc2)n1 | 12 | -63 | 14 | -10 | x | x | x
Cc1cc(C)nc(Nc2nc3ccccc3[nH]2)n1 | 4 | -93 | -61 | 0 | -14 | x | x
Cc1cc(/C=C2\SC(=O)N(C)C2=O)c(C)n1-c1ccc(O)cc1 | 0 | -272 | -93 | -6 | x | x | -102
CC(C)(C)NC(=O)NC(=O)C[n+]1ccc(Cc2ccc([N+](=O)[O-])cc2)cc1 | -1 | 15 | 11 | -3 | x | x | x
CC(C)(C)C(=O)Nc1ccc(N=Nc2ccccc2)cc1 | -3 | -261 | -219 | -3 | 40 | 16 | -204
Cc1cccc(N(CC(=O)N/N=C/c2cc([N+](=O)[O-])ccc2Cl)S(C)(=O)=O)c1C | 0 | -9 | -3 | 2 | 0 | x | x
CN[C@H]1CCc2cc(OC)c(OC)c(OC)c2-c2ccc(OC)c(=O)cc21 | 0 | -330 | 72* | 6 | x | 66* | -210
O=C1CCC(C(=O)OCc2nnc(-c3ccccc3)o2)=NN1 | 4 | -6 | 1 | 4 | x | x | x
CCC(C)NC(=O)c1cc(-c2ccc(OC)cc2)on1 (configuration not stated) | 3 | -94 | -132 | 1 | 8 | x | x
Cc1ccc(Cc2cnc(NC(=O)c3cccs3)s2)cc1 | 5 | -299 | -124 | -1 | 56 | x | -259
SMILES | UPR CHOP act | 697 NFkB inh | Jurkat NFkB inh | UPR XBP1 act | CHOP inh | Jurkat NFkB conf | 697 NFkB conf
O=C(CCl)N1CCCC1c1ccc2c(c1)OCCO2 (configuration not stated) | 12 | 52* | 85* | -5 | x | 78* | 67*
COc1ccc(OCC(O)CN(CCO)CC(O)Cn2ccc3ccccc32)cc1 (configuration not stated) | 3 | -1 | -4 | -2 | 14 | x | x
Cc1ccc(-c2nc3ccc([N+](=O)[O-])cc3[nH]2)cc1 | -2 | -304 | -212 | -3 | 57 | -116 | -433
CCn1c(=O)c(C(=O)Nc2ncccc2C)c(O)c2ccccc21 | 1 | 8 | 9 | 1 | 39 | x | x
Cc1ccc(-c2cc(-c3ccc(F)cc3)n[nH]2)c(O)c1 | 7 | -270 | -165 | -2 | x | -125 | -278
C=CCn1c(COc2ccc(F)cc2)nnc1SC(C)C(=O)NCC1CCCO1 (configuration not stated) | 1 | 8 | 0 | -3 | x | x | x
O=[N+]([O-])c1ccc(/C=C/c2ccc3cccc([N+](=O)[O-])c3n2)cc1 | 3 | -37 | -33 | 0 | 8 | x | x
CCOC(=O)c1cnc(SC)nc1N | 1 | -8 | -4 | -1 | -9 | x | x
COc1ccc(N=Cc2sc(O)c3ccccc23)cc1 | 2 | -299 | -175 | 5 | 52 | 17 | -71
CC(C)c1ccccc1NC(=O)CNC(C)c1ccc(F)cc1 (configuration not stated) | 0 | 7 | 7 | -4 | 6 | x | x
COc1ccc(Br)cc1CN(C)C(C)C(=O)Nc1cc([N+](=O)[O-])ccc1OC (configuration not stated) | 0 | 7 | 0 | -2 | 22 | x | x
CCOC(=O)C1CCCN(S(=O)(=O)c2ccc(S(=O)(=O)N(CC)CC)cc2)C1 (configuration not stated) | 3 | 43* | 60* | 1 | 65 | 62* | 52*
Nc1cccc2c1C(=O)N(CCOc1ccccc1F)C2=O | -2 | -319 | -183 | -4 | x | -120 | -360
O=C(Nc1ccccc1)c1ccccc1NS(=O)(=O)c1ccc(Cl)s1 | 0 | 3 | 18 | 1 | 24 | x | x
O=C(CCCc1c[nH]c2ccccc12)NCc1ccccc1C(F)(F)F | 5 | 14 | -15 | -1 | x | x | x
Cn1nc(CC(=O)Nc2ccc(N3CCN(C(=O)OC(C)(C)C)CC3)cc2)c2ccccc2c1=O | 7 | 46* | 55* | -3 | x | 53* | 1
CC(C)Sc1nnc2n(CCc3ccccc3)c(=O)c3c4c(sc3n12)COC(C)(C)C4 | 2 | -11 | -13 | 1 | x | x | x
CN=c1scc(-c2ccccc2F)n1/N=C/c1ccc[nH]1 | -9 | 36* | 70* | -10 | 98* | 75* | 42*
CCCCc1ccc(-c2ccc(Br)cc2O)nc1 | 4 | -273 | -213 | 0 | 60 | -98 | -169
COCCCNc1nc2cc(OC)c(OC)cc2c2nc(-c3ccccc3)nn12 | 2 | 37* | -7 | 14 | x | x | 14
COc1ccc(N/C=C/C(=O)c2ccccc2)cc1 | -8 | -327 | -46 | -10 | x | x | -324
CC(C)(C)c1ccc(C(=O)N2CCCCCC2=O)cc1 | -7 | 71* | 54* | -4 | 89* | 67* | 66*
